Results on 99 molecules are retold here after ChEMBL document CHEMBL4513216, “Probing the Open Global Health Chemical Diversity Library for Multistage-Active Starting Points for Next-Generation Antimalarials” (ACS Infect Dis, 2020).

The data set in a line: Toxicity liver stage against HepG2, at 10uM. The following applies: human, HepG2-A16-CD81EGFP cells; read-out: INHIBITION
Further details: test concentration 10 uM, cell line HepG2-A16-CD81EGFP. It counts as cell-based. The gist of the method: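 Uninfected HepG2-A16-CD81EGFP cells, 3 × 10^3 per well, 1536-well, plated on prespotted compound at 10 μM final, parasite-free screening media added to match infected plates; puromycin 10 μM positive, DMSO 0.5% negative; run in parallel with 48 h PbLuc assay at 37 °C, 5% CO2; viability by CellTiter-Glo luminescence, normalized to controls.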
For the molecule `CN1CCOC[C@H]1c1nc(-c2cccc(F)c2)c[nH]1`, the cytotoxicity at 10 µM was -3.68%.

For `Cc1cc2nc(CO[C@H]3CN(C(=O)C4CC4)C[C@H]3F)[nH]c2cc1C`, the cytotoxicity at 10 µM was -43.4%.

Take `CN1C[C@H](O)[C@]2(CCN(C(=O)COc3ccccc3)C2)S1(=O)=O`: the cytotoxicity at 10 µM came out at 1.32%.

Turning to `Cc1cc(CNC(=O)c2ccno2)c(C)o1`, the cytotoxicity at 10 µM was -6.39%.

As for `Cc1ccccc1C(=O)N1CCCn2cnc(CN3CCCC3=O)c2C1`, the cytotoxicity at 10 µM came to 10.2%.

In the case of `O=C(COc1coc(CN2CCCCC2)cc1=O)NCc1ccccc1`, the cytotoxicity at 10 µM is -7.25%.

For the molecule `COCC1CC2(CCN(C(=O)c3cccc(C)c3)CC2)CO1` (centres undefined), the cytotoxicity at 10 µM is -5.15%.

Consider `O=C(c1ccc(F)c(F)c1)N1CCN2CCCC2C1` (centres undefined), for which the cytotoxicity at 10 µM is -7.09%.

With `CCOc1cc(C(=O)N2CCN(CC)CC2)cc2occc12`, the cytotoxicity at 10 µM worked out at 4.37%.

For the molecule `Oc1ccccc1-c1n[nH]c(C2CC2)n1`, the cytotoxicity at 10 µM amounted to 5.84%.

Turning to `CC(=O)N1CCC(Cc2ccc(-c3ccnn3C)nc2)CC1`, the cytotoxicity at 10 µM was 2.74%.

Regarding `CC(C)C(=O)N1CCCc2c(cnn2-c2ccccc2)C1`, the cytotoxicity at 10 µM turned out to be 11%.

In the case of `CNC(=O)C1(CCCc2ccccn2)CCN1Cc1coc(C)n1` (centres undefined), the cytotoxicity at 10 µM is 19.7%.

As to `Cc1cc(C2CCN(S(=O)(=O)N(C)C)CC2)ccn1`, the cytotoxicity at 10 µM was -13%.

`CCCn1cc(C(=O)N2CCCC2(C)c2nc(C)cc(N)n2)cn1` (centres undefined): the cytotoxicity at 10 µM is -1.13%.

For `Cc1cnc(-c2nc(O)c3c(n2)CN(C(=O)C2CCCO2)CC3)cn1` (centres undefined), the cytotoxicity at 10 µM was -0.661%.

Regarding `Cn1cc(CN2CCCC(c3nccnc3-c3cccc(F)c3)C2)cn1` (centres undefined), the cytotoxicity at 10 µM worked out at 0.954%.

On to `O=C(Cc1cccc(F)c1)N1CCCCC1c1ccn2ccnc2n1` (centres undefined), for which the cytotoxicity at 10 µM is -0.619%.

In the case of `Cc1cccc(CN2CCCC3(Cc4ccccc4CNC3=O)C2)n1` (centres undefined), the cytotoxicity at 10 µM is 5.37%.

For `CC(C)(C)NCC(=O)N1CCCC(n2ccnc2)C1` (centres undefined), the cytotoxicity at 10 µM was determined as 0.462%.

Turning to `CCOCc1ccc(NCc2cnc(N3CCN(C)CC3)nc2)cc1`, the cytotoxicity at 10 µM came out at 12.1%.

Take `O=C(CN1C(=O)CCCc2sccc21)NC1CCc2nccn2C1` (centres undefined): the cytotoxicity at 10 µM worked out at 9.29%.

In the case of `Cc1cccc(COc2ccc(C(C)NS(N)(=O)=O)cc2)c1` (centres undefined), the cytotoxicity at 10 µM was -6.96%.

On to `CSc1ncccc1C(=O)Nc1ccc(Cn2ccccc2=O)cc1`, for which the cytotoxicity at 10 µM was determined as 2.77%.

Consider `COc1cc(CNC(=O)COC2CCCC2)ccc1O`, for which the cytotoxicity at 10 µM is -7.2%.

Turning to `CCOCCN(C)C(c1cccnc1)c1ccc(F)cc1F` (centres undefined), the cytotoxicity at 10 µM turned out to be 5.64%.

Turning to `COC(=O)N(C)CCCC(=O)Nc1[nH]nc(-c2ccncc2)c1C`, the cytotoxicity at 10 µM was -0.946%.

For the molecule `Cn1ccc(C(=O)N2CCCC2c2ccc3c(c2)OCCO3)cc1=O` (centres undefined), the cytotoxicity at 10 µM stood at 12.3%.

For the molecule `Cc1cnc2c(S(=O)(=O)NC(=O)C(C)OCC3CC3)cccc2c1` (centres undefined), the cytotoxicity at 10 µM is -1%.

On to `CC(C)NC(=O)C(C(C)C)n1cnc2cc(F)c(F)cc21` (centres undefined), for which the cytotoxicity at 10 µM was 12.5%.

Regarding `COC(=O)N1CCC(Nc2ccc(C#N)c(Cl)c2)C1` (centres undefined), the cytotoxicity at 10 µM is -8.21%.

As for `CC(C)CC(CNC(=O)c1cccnc1Oc1cccnc1)N(C)C` (centres undefined), the cytotoxicity at 10 µM was determined as 1.44%.

In the case of `Cn1nc2c(cc1=O)CN(Cc1nc3ccccc3c(=O)[nH]1)CC2`, the cytotoxicity at 10 µM was -7.64%.

For the molecule `CCN1CCC(NC(=O)CN2CCCC(NS(C)(=O)=O)C2)CC1` (centres undefined), the cytotoxicity at 10 µM is 2.94%.

Take `COCCOCCC(=O)Nc1c(-c2ccc(F)cc2)ncn1C`: the cytotoxicity at 10 µM is -3.31%.

Turning to `Cc1nccn1-c1cc(CNC(=O)C2CCC(=O)N2)ccn1` (centres undefined), the cytotoxicity at 10 µM was -1.24%.

Take `Cc1cnc(C(=O)N2CCCN(Cc3cnn(C(C)C)c3)CC2)cn1`: the cytotoxicity at 10 µM turned out to be 1.28%.

Regarding `COC(=O)Cc1cccc(NC(=O)Cc2cc(C)[nH]n2)c1`, the cytotoxicity at 10 µM was -2.45%.

Take `Oc1ncccc1-c1nc(-c2cccc(CN3CCOCC3)c2)no1`: the cytotoxicity at 10 µM is -11.8%.

In the case of `OCCCN(CCn1cncn1)c1ccccc1`, the cytotoxicity at 10 µM was -4.04%.

For the molecule `Cc1nnc(CN(Cc2cccc(Br)c2)C2CC2)o1`, the cytotoxicity at 10 µM amounted to 3.94%.

On to `Cc1nsc(NCc2ccc(CS(=O)(=O)NC(C)C)cc2)n1`, for which the cytotoxicity at 10 µM is -2.8%.

For `COc1cccc(C2=CCN(CCN3CCOC3=O)CC2)c1`, the cytotoxicity at 10 µM is -7.52%.

On to `CCc1noc(CN(C)C(=O)C(C)(C)Oc2cccc(Cl)c2)n1`, for which the cytotoxicity at 10 µM is -3.63%.

Regarding `CN1CCN(C(=O)CCc2cc(Br)cs2)CC1`, the cytotoxicity at 10 µM is -5.35%.

Regarding `Cc1csc(N(C)C(=O)C(c2c(F)cccc2Cl)N(C)C)n1` (centres undefined), the cytotoxicity at 10 µM was -44.3%.

For `O=S(=O)(CC1CCCCO1)Nc1c(F)cccc1-n1cccn1` (centres undefined), the cytotoxicity at 10 µM was found to be 3.44%.

Consider `Cc1ccc(NC(=O)NC(C)c2nc[nH]n2)s1` (centres undefined), for which the cytotoxicity at 10 µM is -2.18%.

Take `CCC(C)(NCC(=O)Nc1ccccc1)c1nc(C)cs1` (centres undefined): the cytotoxicity at 10 µM was -8.66%.

In the case of `O=C(NCCCn1cccn1)N1CCCC1c1ccncc1` (centres undefined), the cytotoxicity at 10 µM was 21.5%.

For `Cc1nnc(NCC2(c3ccccc3)CC2)c(C#N)c1C`, the cytotoxicity at 10 µM was 3.51%.

`CC(CNC(=O)Nc1ccc(N(C)C)nc1)Cn1cccn1` (centres undefined): the cytotoxicity at 10 µM came out at 6.95%.

Regarding `CS(=O)(=O)CCNC(=O)C1(c2cccc(Cl)c2)CCCCC1`, the cytotoxicity at 10 µM was found to be 8.68%.

As for `CS(=O)(=O)NCC1CCCN(C(=O)Nc2ccccc2Cl)C1` (centres undefined), the cytotoxicity at 10 µM was -9.73%.

Turning to `CCc1cnc(N2CC3(CCN(S(=O)(=O)C4CC4)C3)C2)nc1`, the cytotoxicity at 10 µM was -109%.

For `CN1CCN(Cc2cnc3n2CCN(C(=O)c2cscn2)C3)CC1`, the cytotoxicity at 10 µM is -78.2%.

As for `Cn1cc(-c2nnn3c2COC(CNCc2nccs2)C3)cn1` (centres undefined), the cytotoxicity at 10 µM is -4.89%.

For the molecule `CN(C)CCn1ccnc1C1CCN(C(=O)CCC(F)(F)F)CC1`, the cytotoxicity at 10 µM was -0.734%.

As for `COc1ccccc1-c1ncc(CN2CCCC[C@H](N(C)C)C2)s1`, the cytotoxicity at 10 µM is -5.23%.

Take `OCC1(O)CCCN(Cc2noc(-c3ccccc3)n2)C1` (centres undefined): the cytotoxicity at 10 µM is -4.76%.

As for `Cc1cccc(-n2nc(CC(C)C)nc2[C@H](C)O)c1`, the cytotoxicity at 10 µM came out at 5.54%.

Consider `COC(=O)c1cc(OCC2CCC2)cc(C(=O)N[C@H](C)C(N)=O)c1`, for which the cytotoxicity at 10 µM is 16.6%.

As to `O=c1[nH]c(-c2ccccc2)nc2c1CCN(S(=O)(=O)N1CCCC1)C2`, the cytotoxicity at 10 µM came out at 3.86%.

In the case of `Cc1cc(C2CCC2)nc(NCC(C)(C)N2CCOCC2)n1`, the cytotoxicity at 10 µM stood at 11.5%.

On to `CN(C)[C@H]1CCN(c2nc(C(C)(C)C)nc3c2cnn3C)C1`, for which the cytotoxicity at 10 µM is -6.12%.

For the molecule `CSCc1noc(-c2ccc(C)c(N3CCNC3=O)c2)n1`, the cytotoxicity at 10 µM was -8.77%.

`CCN(C)C(=O)CN1CCC(c2cc(N3CCOCC3)nc(C)n2)CC1`: the cytotoxicity at 10 µM was -2.02%.

`COc1ccccc1-c1ccc(NCc2cn3c(n2)SCC3)nn1`: the cytotoxicity at 10 µM came to 8.62%.

`COc1ccc(/C=C/CN2CCN(c3nccnc3C)CC2)cc1`: the cytotoxicity at 10 µM is -8.47%.

Consider `CCCc1nc(C(=O)N2CCn3nc(C(=O)OC)cc3C2)cs1`, for which the cytotoxicity at 10 µM stood at 8.87%.

On to `CCN1CCN(C(C)(C)CNc2nc(C)cc(C3CCC3)n2)CC1`, for which the cytotoxicity at 10 µM was 1.47%.

For the molecule `O=C1NC[C@@]2(C(=O)O)CN(Cc3cccc(OC4CCCC4)c3)C[C@@H]12`, the cytotoxicity at 10 µM is -2.34%.

As for `CC1COCCN1Cc1nc(-c2cccc(C(F)(F)F)c2)no1` (centres undefined), the cytotoxicity at 10 µM is -13.9%.

With `c1ccc(-c2nnc(CN3CCCC(Cn4cncn4)C3)o2)cc1` (centres undefined), the cytotoxicity at 10 µM is -7.51%.

Take `CCC1c2ccsc2CCN1C(=O)NCc1cccnc1OC` (centres undefined): the cytotoxicity at 10 µM is -2.28%.

As to `CCCc1noc(CN2CCN(CCO)CC2)n1`, the cytotoxicity at 10 µM is -12.1%.

Take `Cc1ccc(NC2CCN(C(=O)c3c(C)oc(C)c3C)CC2)nn1`: the cytotoxicity at 10 µM was -2.4%.

`COc1ccc(C(CNC(=O)Nc2cc(C)nn2C)N(C)C)cc1` (centres undefined): the cytotoxicity at 10 µM stood at 3.31%.

Take `CC1CCCN(C(=O)NCCCn2cncn2)C1` (centres undefined): the cytotoxicity at 10 µM is -3.98%.

In the case of `CC(C)Oc1ncccc1CNC(=O)N1CCSCC1`, the cytotoxicity at 10 µM was -11.8%.

`O=C(Cc1ccc2c(c1)CCO2)N1CCN(c2nccs2)CC1`: the cytotoxicity at 10 µM was -10.7%.

As for `CCn1ncc2c1CCCC2NCc1cc(C)ccc1OC` (centres undefined), the cytotoxicity at 10 µM came out at 1.8%.

For the molecule `Cc1cnc(CN(C)C2CCN(CC(=O)Nc3nccs3)C2)o1` (centres undefined), the cytotoxicity at 10 µM was -1.49%.

Take `CCc1n[nH]c(C2CN(Cc3nnc(C4CCC4)o3)CCO2)n1` (centres undefined): the cytotoxicity at 10 µM was -6.28%.

Take `COCCc1noc(CN(C)C2CCCN(c3cccnn3)C2)n1` (centres undefined): the cytotoxicity at 10 µM is -8.64%.

Consider `COc1ncccc1NC(=O)C1CC1`, for which the cytotoxicity at 10 µM is -19.2%.

Consider `Cn1cnc2c1CCN(CCOc1ccc(C#N)cc1)C2`, for which the cytotoxicity at 10 µM was -9.47%.

In the case of `Cc1cccc(-c2noc(CN3CCCCC3Cn3cncn3)n2)c1` (centres undefined), the cytotoxicity at 10 µM was -4.32%.

For `CC(Cc1cccs1)NC(=O)CCn1cccn1` (centres undefined), the cytotoxicity at 10 µM was -14.7%.

`CCc1n[nH]c(C2CN(CCCS(C)(=O)=O)CCO2)n1` (centres undefined): the cytotoxicity at 10 µM was -3.48%.

Consider `Clc1ccc(OCCNCCn2cccn2)cc1`, for which the cytotoxicity at 10 µM is -14.4%.

Regarding `O=C(CCN1CCCC1c1cccc(F)c1)N1CCc2sccc2C1` (centres undefined), the cytotoxicity at 10 µM was -10.7%.

In the case of `CC1CCN(Cn2nc(-c3ccc(F)cc3)oc2=O)CC1`, the cytotoxicity at 10 µM was -2.55%.

On to `CCOCC(O)CN1CCN(C(=O)Cc2ccc3c(c2)CCO3)CC1` (centres undefined), for which the cytotoxicity at 10 µM is -18.5%.

With `O=C(NCc1cc[nH]n1)N(CCCO)C1CCc2ccccc21` (centres undefined), the cytotoxicity at 10 µM is -3.27%.

`Cc1nc(-c2ccccc2)n(CC(=O)N(C(C)C)C(C)C)n1`: the cytotoxicity at 10 µM is -4.57%.

`CNC(=O)c1cc2c(nc1N(C)C)CCN(S(=O)(=O)C1CC1)CC2`: the cytotoxicity at 10 µM came out at 0.118%.

For `NC(=O)COc1ccc(CNCc2ccc(F)cc2)cc1`, the cytotoxicity at 10 µM is -2.05%.

As to `C=c1ncsc1=C1NN=C(C2CCCN2C(=O)c2ccn(CC)n2)O1` (centres undefined), the cytotoxicity at 10 µM was -7.82%.
